Data: ChEMBL document CHEMBL4270573, “Novel nicotinoyl pyrazoline derivates bearing N-methyl indole moiety as antitumor agents: Design, synthesis and evaluation” (Eur J Med Chem, 2018)
The source made the active and inactive calls. The rule behind the calls is not given here.

Key:
Tubulin (Homo sapiens) [1] = biological target: T1, Tubulin (Homo sapiens) (UniProt P68371+Q9H4B7+P0DPH7+P68366+Q13509+Q71U36+P04350+Q3ZCM7+P07437+P68363+Q9BQE3+Q6PEY2+Q13885+Q9BVA1+Q9BUF5); assay: Inhibition of tubulin polymerization in human HepG2 cells assessed as multinucleated cell formation at 0.04 to 0.1 uM after 12 hrs by DAPI staining based immunofluorescence confocal laser scanning microscopic analysis
Mus musculus [2] = assay: Cardiotoxicity in nude mouse xenografted with human HeLa cells assessed as cellular inflammatory infiltration in heart at 10 to 20 mg/kg, ip after 14 days by hematoxylin and eosin staining based microscopic analysis; type: toxicity, organism-based; settings: in vivo, 336 h
Summary of the method: (§1)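 Excised tumours and heart, liver, kidney and spleen were H&E-stained and examined microscopically. Tumour scoring covered cell arrangement and necrosis. Organ scoring covered inflammatory infiltration, edema, necrosis and cell morphology.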

HeLa [3] = assay: Antitumor activity against human HeLa cells xenografted in nude mouse assessed as relative tumor growth inhibition at 20 mg/kg, ip after 14 days (reference value: 59.92%); type: functional; settings: 336 h, read-out: TGI
HepG2 [4] = assay: Cell cycle arrest in human HepG2 cells assessed as accumulation at S phase at 0.10 uM after 24 hrs by propidium iodide staining based flow cytometric analysis (reference value: 20.40%); type: functional
Summary of the method: (§2)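 HepG2 and HeLa cells were exposed to 0, 0.020, 0.040, 0.060, 0.080 or 0.10 µM for 6, 12 or 24 h. DNA content was stained with propidium iodide and analysed by flow cytometry to give the percentage of cells in G0/G1, S and G2/M phases; sub-G1 cells were also recorded.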

Mus musculus [5] = assay: Cardiotoxicity in nude mouse xenografted with human HeLa cells assessed as necrosis in heart at 10 to 20 mg/kg, ip after 14 days by hematoxylin and eosin staining based microscopic analysis; type: toxicity, organism-based; settings: in vivo, 336 h; summary of the method: as §1
Mus musculus [6] = assay: Toxicity in nude mouse xenografted with human HeLa cells assessed as change in mouse heart weight at 10 to 20 mg/kg, ip after 14 days; type: organism-based; settings: in vivo, 336 h
HeLa [7] = assay: Cell cycle arrest in human HeLa cells assessed as accumulation at G0/G1 phase at 0.10 uM after 24 hrs by propidium iodide staining based flow cytometric analysis (reference value: 66.26%); type: functional; summary of the method: as §2
Tubulin (Homo sapiens) [8] = biological target: T1, Tubulin (Homo sapiens); assay: Inhibition of tubulin polymerization in human HepG2 cells assessed as abnormal mitotic spindle formation at 0.04 to 0.1 uM after 12 hrs by DAPI staining based immunofluorescence confocal laser scanning microscopic analysis; type: cell-based
HepG2 [9] = assay: Induction of apoptosis in human HepG2 cells assessed as viable cells at 0.10 uM after 24 hrs by Annexin V-FITC/propidium iodide staining based flow cytometric analysis (reference value: 94.5%); type: functional; settings: HepG2, 24 h, read-out: Activity
Summary of the method: (§3)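 HepG2 and HeLa cells were exposed to 0, 0.02, 0.040, 0.060, 0.080 and 0.10 µM for 6, 12 and 24 h. Cells were double-stained with Annexin V-FITC/PI and read by flow cytometry. Apoptotic rate was the percentage of FITC-positive cells, counting early plus late apoptotic.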

HepG2 [10] = assay: Cell cycle arrest in human HepG2 cells assessed as accumulation at G2/M phase at 0.10 uM after 24 hrs by propidium iodide staining based flow cytometric analysis (reference value: 20.17%); type: functional; summary of the method: as §2
HepG2 [11] = assay: Cell cycle arrest in human HepG2 cells assessed as accumulation at G2/M phase at 0.040 uM after 24 hrs by propidium iodide staining based flow cytometric analysis (reference value: 20.17%); type: functional; summary of the method: as §2
HeLa [12] = assay: Cell cycle arrest in human HeLa cells assessed as accumulation at G2/M phase after 6 to 24 hrs by propidium iodide staining based flow cytometric analysis; type: functional; summary of the method: as §2
HeLa [13] = assay: Induction of apoptosis in human HeLa cells assessed as late apoptotic cells at 0.060 uM after 24 hrs by Annexin V-FITC/propidium iodide staining based flow cytometric analysis (reference value: 4.98%); type: functional; summary of the method: as §3
HeLa [14] = assay: Induction of apoptosis in human HeLa cells assessed as late apoptotic cells at 0.10 uM after 24 hrs by Annexin V-FITC/propidium iodide staining based flow cytometric analysis (reference value: 4.98%); type: functional; summary of the method: as §3
HepG2 [15] = assay: Induction of apoptosis in human HepG2 cells assessed as viable cells at 0.040 uM after 24 hrs by Annexin V-FITC/propidium iodide staining based flow cytometric analysis (reference value: 94.5%); type: functional; settings: HepG2, 24 h, read-out: Activity; summary of the method: as §3
Tubulin (Homo sapiens) [16] = biological target: T1, Tubulin (Homo sapiens); assay: Inhibition of tubulin polymerization in human HepG2 cells assessed as abnormal microtubule network formation at 0.04 to 0.1 uM after 12 hrs by DAPI staining based immunofluorescence confocal laser scanning microscopic analysis; type: cell-based
HepG2 [17] = assay: Induction of apoptosis in human HepG2 cells assessed as necrotic cells at 0.080 uM after 24 hrs by Annexin V-FITC/propidium iodide staining based flow cytometric analysis (reference value: 0.270%); type: functional; summary of the method: as §3
HeLa [18] = assay: Induction of apoptosis in human HeLa cells assessed as viable cells at 0.060 uM after 24 hrs by Annexin V-FITC/propidium iodide staining based flow cytometric analysis (reference value: 88.6%); type: functional; settings: read-out: Activity; summary of the method: as §3
HepG2 [19] = assay: Induction of apoptosis in human HepG2 cells assessed as early apoptotic cells at 0.060 uM after 24 hrs by Annexin V-FITC/propidium iodide staining based flow cytometric analysis (reference value: 2.31%); type: functional; summary of the method: as §3
Tubulin (Homo sapiens) [20] = biological target: T1, Tubulin (Homo sapiens); assay: Inhibition of tubulin polymerization in human HepG2 cells assessed as mitotic catastrophe formation at 0.04 to 0.1 uM after 12 hrs by DAPI staining based immunofluorescence confocal laser scanning microscopic analysis; type: cell-based
HepG2 [21] = assay: Induction of apoptosis in human HepG2 cells assessed as early apoptotic cells at 0.080 uM after 24 hrs by Annexin V-FITC/propidium iodide staining based flow cytometric analysis (reference value: 2.31%); type: functional; summary of the method: as §3
HeLa [22] = assay: Induction of apoptosis in human HeLa cells assessed as early apoptotic cells at 0.10 uM after 24 hrs by Annexin V-FITC/propidium iodide staining based flow cytometric analysis (reference value: 6.17%); type: functional; summary of the method: as §3
HeLa [23] = assay: Induction of apoptosis in human HeLa cells assessed as late apoptotic cells at 0.080 uM after 24 hrs by Annexin V-FITC/propidium iodide staining based flow cytometric analysis (reference value: 4.98%); type: functional; summary of the method: as §3
Mus musculus [24] = assay: Toxicity in nude mouse xenografted with human HeLa cells assessed as cellular inflammatory infiltration in spleen at 10 to 20 mg/kg, ip after 14 days by hematoxylin and eosin staining based microscopic analysis; type: organism-based; settings: in vivo, 336 h
HepG2 [25] = assay: Induction of apoptosis in human HepG2 cells assessed as viable cells at 0.020 uM after 24 hrs by Annexin V-FITC/propidium iodide staining based flow cytometric analysis (reference value: 94.5%); type: functional; settings: HepG2, 24 h, read-out: Activity; summary of the method: as §3
HepG2 [26] = assay: Cell cycle arrest in human HepG2 cells assessed as accumulation at G0/G1 phase at 0.040 uM after 24 hrs by propidium iodide staining based flow cytometric analysis (reference value: 55.63%); type: functional; summary of the method: as §2
HeLa [27] = assay: Antitumor activity against human HeLa cells xenografted in nude mouse assessed as relative tumor growth inhibition at 10 mg/kg, ip after 14 days (reference value: 59.92%); type: functional; settings: 336 h, read-out: TGI
Mus musculus [28] = assay: Nephrotoxicity in nude mouse xenografted with human HeLa cells assessed as morphological changes in kidney cells at 10 to 20 mg/kg, ip after 14 days by hematoxylin and eosin staining based microscopic analysis; type: toxicity, organism-based; settings: in vivo, 336 h

COc1cccc(C2=NN(C(=O)c3ccc(C)nc3)C(c3cn(C)c4ccc(OC)cc34)C2)c1 (stereo not drawn)
inhibition (Tubulin (Homo sapiens) [1]): Active | Activity (Mus musculus [2]): Non-Toxic | inhibition in vivo at 20 mg/kg (HeLa [3]): 61.5% | Activity (HepG2 [4]): 27.64% | Activity (Mus musculus [5]): Non-Toxic | Activity (Mus musculus [6]): Non-Toxic | Activity (HeLa [7]): 6.19% | inhibition (Tubulin (Homo sapiens) [8]): Active | viability at 0.1 µM (HepG2 [9]): 70.7% | Activity (HepG2 [10]): 51.22% | Activity (HepG2 [11]): 30.26% | Activity (HeLa [12]): Dose-dependent effect | Activity (HeLa [13]): 6.49% | Activity (HeLa [14]): 8.26% | viability at 0.04 µM (HepG2 [15]): 84.2% | inhibition (Tubulin (Homo sapiens) [16]): Active | Activity (HepG2 [17]): 2.95% | viability at 0.06 µM (HeLa [18]): 66.9% | Activity (HepG2 [19]): 7.94% | inhibition (Tubulin (Homo sapiens) [20]): Active | Activity (HepG2 [21]): 9.61% | Activity (HeLa [22]): 32.8% | Activity (HeLa [23]): 7.03% | Activity (Mus musculus [24]): Non-Toxic | viability at 0.02 µM (HepG2 [25]): 92.9% | Activity (HepG2 [26]): 28.39% | inhibition in vivo at 10 mg/kg (HeLa [27]): 47.1% | Activity (Mus musculus [28]): Non-Toxic
